Bioassay records (PubChem BioAssay)
This excerpt belongs to a sample that is enriched for hits.
Tb MetRS inh = blocks T. brucei methionyl-tRNA synthetase activity | inhibition, % at 11.9 µM | hit rate 0.4% among 360,000 | purified T. brucei MetRS, ATP depletion, Kinase-Glo luminescence;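 active = inhibition above a per-plate cutoff of the control wells' mean inhibition plus 3 SD, cut at about 5.5% in these data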
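Material – parasite MetRS enzyme · Medium – HEPES-MgCl2-KCl buffer plus DTT, spermine, BSA, pyrophosphatase · Reagent – ATP, methionine and E. coli bulk tRNA substrates · Times – 15 min enzyme-compound preincubation, 2 h reaction, 10 min detection, 25 °C · Measured by – luminescence of leftover ATP · Evaluation – percent inhibition relative to median high and low control wells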
XBP1 UPR activ = adaptive UPR (XBP1) activation; CHO-XBP1 luciferase reporter, IRE1-XBP1 UPR activation, luminescence; percent of tunicamycin response, DMSO as zero; hit rate 0.33% among 330,000; activation, % at 20 µM;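 active = versus positive control, 20 µM dose yields 30% or more activation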
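Test system: CHO-XBP1 luciferase reporter cells | Buffer or medium: Serum-containing F12 medium, 10% FBS | Schedule: 6 h compound exposure at 37 °C, 5% CO2 | Detection: Steady-Glo luciferase glow luminescence, 10 min after reagent addition | Read-out basis: Activation, % of tunicamycin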
CHOP inh = inhibitors of CHOP induction in ER stress response; CHO-K1 CHOP-promoter luciferase, tunicamycin-induced, 15-18 h; inhibition, % at 10 µM; hit rate 3.8% among 220,000; AID 2732;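 active = compounds that reduced the stress-induced luciferase reporter signal by more than about 70% of percent inhibition, limit read from the data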
V-ATPase pHluor = yeast V-ATPase proton transport regulation by pHLuorin | S. cerevisiae, pHLuorin cytosolic pH fluorescence | response, % at 10 µM | hit rate 0.37% among 350,000 | AID 504577; in the data active = response mostly above about 7.3%, no sharp cut-off; inactive = mostly below about 5.4%; note: actives read high
CHOP UPR activ = apoptotic UPR (CHOP) activation. CHO-CHOP luciferase reporter, luminescence; percent of tunicamycin response over DMSO baseline. activation, % at 10 µM. hit rate 0.34% among 330,000. AID 449763;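 active = at 10 µM dose, activation of 40% or more, normalized to positive control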
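System: CHO CHOP reporter cells. Amount: 500 cells per well. Buffer or medium: F12 medium, 10% FBS. Compound dosing: one dose, 10 µM in 0.5% DMSO. Incubation: 6 h compound exposure at 37 °C after overnight seeding. Technique: Steady-Glo luciferase luminescence. Benchmarks: tunicamycin and DMSO controls.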
Tb MetRS conf = confirmation of Trypanosoma brucei MetRS inhibitors; T. brucei MetRS enzyme, luminescence (ATP depletion); shares compounds with Tb MetRS inh; inhibition, % at 11.9 µM; hit rate 93% among 1,400; in the data active = inhibition above about 7%
Jurkat tox = counter-screen for T. brucei MetRS inhibitors: Jurkat cell cytotoxicity; shares compounds with Tb MetRS inh; Jurkat cells viability, ATP luminescence; inhibition, % at 8.3 µM; hit rate 12% among 1,400; AID 624413; in the data active = inhibition above about 15%
Tb MetRS inh FP = inhibits T. brucei methionyl tRNA synthetase in orthogonal FP test; hit rate 44% among 1,400; purified T. brucei MetRS, fluorescence polarization; shares compounds with Tb MetRS inh; inhibition, % at 11.9 µM; AID 651607; in the data active = inhibition above about 17%
Numbers stand for hits; . = inactive; / = no result shown.

SMILES	Tb MetRS inh	XBP1 UPR activ	CHOP inh	V-ATPase pHluor	CHOP UPR activ	Tb MetRS conf	Jurkat tox	Tb MetRS inh FP
Cc1ccc(NC(=O)CN(C)C(=O)COC(=O)c2ccc(Cl)cc2O)cc1	6.8	.	/	.	.	64.0	.	38.6
CCO[C@@H]1OC(C(=O)NCc2nc3ccccc3[nH]2)=C[C@H](c2ccccc2)[C@H]1CCCO	8.6	.	.	.	.	38	.	20
Cc1cc(Br)ccc1NC(=O)CN(C)C(=O)CCSc1ccc(F)cc1	.	.	/	.	.	/	/	/
Cc1ccccc1NC(=O)CCC(=O)N/N=C/c1c[nH]c2ccccc12	.	.	.	.	.	/	/	/
Cc1cccc(C(=O)NC(=S)NNC(=O)COc2c(C)cccc2C)c1	.	.	.	.	.	/	/	/
O=C(NCc1cc(Cl)cc(Cl)c1)c1ccc2nc([C@@H]3O[C@H](CO)[C@@H](O)[C@H]3O)[nH]c2c1	11	/	/	/	/	45	.	25
O=C(COc1ccccc1F)NCC(c1ccco1)N1CCCC1 (stereo not drawn)	.	.	.	.	.	/	/	/
COC(=O)c1ccc(Cn2cc(/C=C\[N+](=O)[O-])c3ccccc32)o1	.	.	/	.	.	/	/	/
Cc1ccc(NC(=O)CS(=O)CC(=O)Nc2ccc3c(c2)OCO3)cc1Cl (stereo not drawn)	9.8	.	.	.	.	12	.	.
COc1ccc(C2CC(c3ccc(Cl)cc3Cl)Nc3nc(N)nn32)cc1 (stereo not drawn)	7.5	.	.	.	.	14	.	.
O=C(NNS(=O)(=O)c1ccc(Br)cc1)c1csnn1	.	.	.	.	.	/	/	/
CN(CC(=O)Nc1cccc(F)c1)C(=O)c1cc(S(=O)(=O)N(C)C)ccc1N1CCCC1	10	.	/	.	.	27	.	.
COc1ccc(CCNC(=O)c2ccc(-c3ccc([N+](=O)[O-])cc3Cl)o2)cc1OC	5.7	.	.	.	.	8.7	32	19
COc1ccc(CNC(=O)CSc2nnc3c(n2)[nH]c2ccc(OC)cc23)cc1	7.6	.	/	.	.	35.0	.	22.3
COc1ccccc1Nc1nnc(SCC(=O)c2c(N)n(C3CC3)c(=O)[nH]c2=O)s1	.	.	/	.	.	/	/	/
COc1ccc(C(=O)OCC(=O)c2ccc3c(c2)NC(=O)CO3)cc1OC	.	.	/	.	.	/	/	/
Cc1ccccc1Oc1cc(NC(=O)Cn2cnc([N+](=O)[O-])c2)cc([N+](=O)[O-])c1	9.6	.	.	.	.	24.2	.	16.8
Cc1cccc(-c2noc(CCC(=O)NCc3ccco3)n2)c1	.	.	.	.	.	/	/	/
COc1ccc(C(=O)CSc2nnc(-c3ccc(C)cc3)o2)cc1	.	.	.	.	.	/	/	/
COc1ccc(OC)c(NC(=O)C(C)Oc2ccc(Br)cc2)c1 (stereo not drawn)	.	.	.	.	.	/	/	/
CC1(C(=O)NCc2ccccc2)CSCC(=O)N1Cc1cccc(C(F)(F)F)c1 (stereo not drawn)	.	/	/	/	/	/	/	/
O=S(=O)(Nc1cc2nc3ccccc3nc2n1Cc1ccccc1)c1ccc(Cl)cc1	32	/	93	.	/	96	.	76
O=C(NCc1cc(Cl)cc(Cl)c1)c1csc([C@@H]2C[C@H](O)[C@@H](CO)O2)n1	22	/	/	/	/	60	.	35
O=C(NCc1cc(Cl)cc(Cl)c1)c1csc(COCCO)n1	43	/	/	/	/	66	.	44
CC1CCN(Cc2c(C(=O)N/N=C/c3cc(Br)ccc3O)nnn2-c2nonc2N)CC1	.	.	/	.	.	/	/	/
SMILES	Tb MetRS inh	XBP1 UPR activ	CHOP inh	V-ATPase pHluor	CHOP UPR activ	Tb MetRS conf	Jurkat tox	Tb MetRS inh FP
Cc1cc(C(=O)CSc2nnc(N)s2)c(C)n1CCc1ccc(Cl)cc1	.	.	.	.	.	/	/	/
CC(C)(C)OC(=O)N1CCC[C@H]1C(=O)NCc1ccc(Cl)cc1Cl	5.7	.	.	.	.	14	.	.
CC(=O)Nc1ccc(NC(=O)C(C)OC(=O)c2cccc(S(=O)(=O)N3CCCCC3)c2)cc1 (stereo not drawn)	.	.	/	.	.	/	/	/
O=C(CSc1ccccc1F)NC(=O)NC1CCCC1	.	/	/	.	/	/	/	/
Cc1ccc(NC(=O)CN(C)C(=O)c2cc(S(=O)(=O)N(C)C)ccc2N2CCCC2)cc1	49	.	/	.	.	78	.	52
Cc1ccc(CNC(=O)CSc2nnc3c(n2)[nH]c2ccccc23)cc1	16.4	.	/	.	.	68.6	.	45.4
COc1cc2c(cc1OC)C(=O)C(Br)CC2 (stereo not drawn)	.	/	/	.	/	/	/	/
CCN(CC(=O)Nc1cc(OC)ccc1OC)Cc1nc2ccccc2c(=O)[nH]1	.	.	.	.	.	/	/	/
CC1(C(=O)NCc2cccs2)Cc2c(-c3ccccc3)ccnc2O1 (stereo not drawn)	.	/	/	/	/	/	/	/
COc1ccc(CCN2CNc3c(c(=O)n(C)c(=O)n3C)C2)cc1	.	.	.	.	.	/	/	/
COc1ccc(-n2nc(C(=O)NCC(=O)NCCCN3CCOCC3)c3ccccc3c2=O)cc1OC	.	.	/	.	.	/	/	/
COc1ccccc1-c1cc(C(F)(F)F)nc(N2CCCC2)n1	.	.	.	.	.	/	/	/
CN(C)c1cc(Cl)c2nonc2c1N	5.7	.	.	.	.	.	.	.
COc1ccc(-c2csc3ncnc(Sc4nnnn4C)c23)cc1	.	.	/	.	.	/	/	/
Cc1cc(=O)c2cc(Br)ccc2[nH]1	6.0	.	.	.	.	7.5	.	.
CCc1ccc(/C=C/C(=O)c2cc(Br)ccc(=O)c2O)cc1	.	.	.	.	.	/	/	/
CSCCC(NC(=O)COc1ccccc1)C(=O)NCCOc1ccccc1 (stereo not drawn)	.	.	/	.	.	/	/	/
Fc1cccc(CSc2nc3ncc(Cl)cc3[nH]2)c1	6.4	.	.	.	.	7.3	.	.
O=C(CSc1nnc2c(n1)[nH]c1ccccc12)Nc1nncs1	24.5	.	/	.	.	43.3	.	19.2
CCCn1c(=O)c(C(=O)Nc2ccccc2N)c(O)c2ccccc21	.	/	/	.	/	/	/	/
Cn1c(NCc2cc(Br)ccc2O)nc2ccccc21	41	.	.	.	.	58	.	24
